Assay results gathered from unrelated publications.
Compare with care: the assays were run in different laboratories.
Read-out: cell growth or viability

`C#CCN[C@@H]1CCc2ccccc21` gave an IC50 of over 500 µM (SH-SY5Y; MTT; 24 h).
The CC50 of `O=[N+]([O-])c1ccc(-c2nc3cccc(O)c3[nH]2)o1` is reported as 97 µM (CHO; resazurin; 72 h).
With `COc1ccc(S(=O)(=O)ON=C2C=C(C)C(=O)C(C)=C2)cc1` the CC50 was 0.19 µM (SH-SY5Y).
With `CC(Oc1ccc(Cl)cc1Cl)C(=O)NC(c1ccc(F)cc1)C1CCC1` (centres unmarked) the CC50 was over 100 µM (CHO; LDH).
`CN1CCN(c2nccc3nc(-c4ccc(F)c(F)c4)[nH]c23)CC1` has a CC50 of over 50 µM (CHO).
`CC(Oc1ccc(F)cc1Cl)C(=O)NCc1ccc2c(c1)OCO2` (centres unmarked) has a CC50 of over 100 µM (CHO; LDH).
`O=C(Cn1cnc2ccccc21)NN=Cc1ccc(O)cc1O` gave an IC50 of 89.2 µM (SH-SY5Y; MTT; 24 h).
For `CN1CCN(CC2CCN(c3nccc4[nH]c(-c5cc(F)cc(F)c5)nc34)CC2)CC1`, the CC50 was 24 µM (CHO).
